OXTR ag: human OXTR agonism; P30559; CHO-OTR cells, Fluo-8 calcium fluorescence; normalized: DMSO 0%, oxytocin 100%; activation, % at 3 µM; 320,000 compounds, 0.32% hits; AID 2435;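 active = activation above the mean of all tested compounds plus 3 SD, cutoff set per screening run, cut at about 20% in these data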;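 note: peak over basal fluorescence ratio from a 100 s FLIPR kinetic read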
TRPML3 ag: agonists of human TRPML3 channel. Q8TDD5. HEK293 TRPML3-YFP, Fluo-8 calcium fluorescence; 100% = the carbachol control signal. activation, % at 3 µM. 220,000 compounds, 0.29% hits;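 active = activation above its plate's cutoff, the mean activation of the plate's test wells plus 3 SD, cut at about 12% in these data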;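 note: 0% = DMSO only wells and 100% = carbachol wells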
Target sequence (Q8TDD5 whole entry, looked up): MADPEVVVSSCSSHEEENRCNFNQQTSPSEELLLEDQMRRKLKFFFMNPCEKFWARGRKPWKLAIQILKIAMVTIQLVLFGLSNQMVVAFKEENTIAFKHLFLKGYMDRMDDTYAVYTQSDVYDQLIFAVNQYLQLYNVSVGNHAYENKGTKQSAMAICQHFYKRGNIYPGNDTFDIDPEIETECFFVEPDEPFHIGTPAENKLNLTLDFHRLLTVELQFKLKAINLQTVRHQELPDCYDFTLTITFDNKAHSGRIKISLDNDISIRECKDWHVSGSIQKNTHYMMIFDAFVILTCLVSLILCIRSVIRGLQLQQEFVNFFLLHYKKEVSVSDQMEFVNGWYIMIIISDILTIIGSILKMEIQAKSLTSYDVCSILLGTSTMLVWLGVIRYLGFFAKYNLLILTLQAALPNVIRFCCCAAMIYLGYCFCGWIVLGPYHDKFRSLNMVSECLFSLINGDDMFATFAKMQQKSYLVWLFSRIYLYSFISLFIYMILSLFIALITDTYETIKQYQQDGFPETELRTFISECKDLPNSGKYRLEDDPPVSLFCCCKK
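system = HEK293 cells stably carrying human TRPML3-YFP | doses = one concentration, 3 µM nominal, 0.3% DMSO | timing = dye loading 1 h 37 °C then 30 min ambient, 125 s read | detection = Fluo-8 calcium dye fluorescence, ex 470-495, em 515-575 nm | benchmarks = high control carbachol 87 µM, low control DMSO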
zfTRPN1 agonist: activates the zebrafish TRPN1 channel. activation, % at 3 µM. 220,000 compounds, 0.18% hits. HEK293 zebrafish TRPN1-YFP, Fluo-8 calcium fluorescence; 100% = response to 87 µM carbachol;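 active = activation above its plate's cutoff, the mean activation of test wells on that plate plus 3 SD, cut at about 19% in these data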;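 note: 0% = DMSO alone and 100% = 87 µM carbachol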
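Material: zebrafish TRPN1-YFP in HEK293 cells. Doses: one dose of 3 µM, 0.3% DMSO. Incubation: dye 1 h 37 °C plus 30 min RT. Measured by: intracellular calcium fluorescence with Fluo-8.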
OXTR potentiate: potentiators of human oxytocin receptor. P30559. CHO-OTR cells, Fluo-8 calcium fluorescence, potentiator mode; 0% = oxytocin EC15, 100% = EC100. activation, % at 3 µM. 320,000 compounds, 0.061% hits. AID 2445;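 active = activation above that plate's cutoff, the mean activation of tested compounds plus 3 SD, cut at about 6.6% in these data, passing the limit was not always enough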;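 note: 100% uses oxytocin at 75 nM as the full agonist control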
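Assay system: CHO cell line stably expressing human OTR | Also added: Oxytocin at about EC15, sub-maximal agonist stimulus | Times: Compound 6 min at room temperature before oxytocin, 100 s read | Measured by: Fluo-8 intracellular calcium fluorescence, ex 470-495, em 515-575 nm | Controls: EC15 oxytocin alone as 0%, 75 nM oxytocin as 100%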
V1R ag counter: activates human V1a receptor in oxytocin agonist counter-screen. P37288. CHO-V1R cells, Fluo-8 calcium fluorescence, agonist mode; 0% DMSO, 100% 3 nM vasopressin. activation, % at 3 µM. 320,000 compounds, 0.25% hits. AID 2797;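 active = activation above the mean activation of all tested compounds plus 3 SD, per screening run, cut at about 20% in these data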;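 note: signal is peak over basal fluorescence ratio across a 100 second FLIPR read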
OXTR pot cf: confirmation of human oxytocin receptor potentiators | CHO-OTR cells, Fluo-8 calcium fluorescence, potentiation; scaled from low-dose to maximal oxytocin | shares compounds with OXTR potentiate | 180 tested, under 10 active | activation, % at 3 µM;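 active = mean percent activation over triplicates above a cutoff set from solvent-only control plates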;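 note: compounds tested in the presence of an EC15 dose of oxytocin; 0% = EC15 oxytocin with DMSO and 100% = EC100 oxytocin with DMSO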
V1aR agonist cf: human V1a receptor agonism, confirmation; shares compounds with V1R ag counter; CHO-V1R cells, Fluo-8 calcium fluorescence, agonist; activation, % at 3 µM; 180 compounds, 20% hits;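 active = average activation exceeds primary screen hit cutoff, cut at about 21% in these data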;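 note: peak over basal fluorescence ratio during a 100 s FLIPR read; 0% = DMSO only wells and 100% = 3 nM vasopressin wells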
OXTR ag counter: OXTR agonism, counter-screen for V1R agonists; shares compounds with V1R ag counter; CHO-OTR cells, Fluo-8 calcium fluorescence, agonist; activation, % at 3 µM; 180 compounds, 10% hits; AID 434969;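 active = mean activation over three repeats above the cutoff from the earlier oxytocin receptor agonist screen, cut at about 20% in these data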;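 note: peak over minimum fluorescence ratio within a 100 second FLIPR read; 0% = DMSO only wells and 100% = oxytocin high control wells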
* = called active by the depositor; . = no result shown. Shown are actives, neighbours in structure and some others; about 0.55% of the full set was active somewhere.

SMILES	OXTR ag	TRPML3 ag	zfTRPN1 agonist	OXTR potentiate	V1R ag counter	OXTR pot cf	others
O=C(/C=C/c1cccs1)Nc1ccncc1	-1.4	0.8	0.6	12.5*	-1.4	1.9
COC(=O)C(/C=N/OCc1ccc([N+](=O)[O-])cc1)NC(=O)c1ccccc1 (configuration not stated)	13.8	3.2	2.6	-29.4	24.7*	.	V1aR agonist cf=10.7;OXTR ag counter=18.4
O=C(Nc1cccnc1)c1ccc(COc2cc(Cl)ccc2Cl)o1	4.4	-0.4	0.3	-21.7	7.0	.
O=C(COC(=O)Cn1nnc(-c2ccccc2)n1)Nc1cc(F)ccc1F	1.2	.	.	-2.5	-0.1	.
O=C(/C=C/c1ccc(F)cc1)NC(=S)NNC(=O)[C@H]1C[C@@H]1c1ccccc1	7.9	.	.	-7.2	26.2*	.	V1aR agonist cf=19.1;OXTR ag counter=16.3
CCC(CC)NC(=O)c1nn(Cc2ccccc2)c(=O)c2ccccc12	-1.4	.	.	0.4	-0.8	.
Cc1cc(C)n(C(=O)C(C(=O)c2ccccc2)C(C)C)n1 (configuration not stated)	-2.6	-0.2	-2.4	10.6*	0.4	0.6
O=C(CCCN=C1NS(=O)(=O)c2ccccc21)OCC(=O)c1ccc(Br)cc1	14.5	.	.	-14.0	25.8*	.	V1aR agonist cf=10.4;OXTR ag counter=7.9
O=C(CCc1ccccc1)NNC(=S)NC(=O)c1ccccc1	2.8	0.8	-0.9	-6.4	0.8	.
COC(=O)C1CC(Cl)CN1c1ncc(C(F)(F)F)cc1Cl (configuration not stated)	-2.6	0.1	-0.9	16.1*	-1.1	-2.0
COc1ccc2nc(NC(=O)CSc3nnc(C)s3)sc2c1	1.4	0.0	1.2	10.2*	-0.2	-4.2
COc1cc(OC)cc(-c2c(-c3cccs3)c3cc(-c4ccc(C(N)=O)cc4)ccc3n2C)c1	2.5	.	.	12.9*	2.4	-5.2
COc1ccc(-c2ccc(C3C(C#N)=C(N)Oc4n[nH]c(C)c43)o2)cc1 (configuration not stated)	5.2	7.4	4.2	-10.2	23.8*	.	V1aR agonist cf=5.6;OXTR ag counter=6.3
C/C(=N/NC(=O)CNC(=O)c1ccccn1)c1cccc([N+](=O)[O-])c1	1.1	0.7	0.4	11.8*	1.2	-2.9
CC(C)c1c(C(=O)N/N=C/c2ccoc2)nnn1-c1nonc1N	2.7	.	.	-10.5	1.4	.
CCOC(=O)C1=C(C)Nc2nc(SCC(=O)OC)nn2C1c1cc(F)cc(F)c1 (configuration not stated)	-2.1	1.0	0.1	10.8*	-0.7	-13.5
COC(=O)NNC(=O)c1ccc(Cl)cc1Cl	0.1	0.2	0.3	-5.7	-0.3	.
Cc1c(C)c(C)c(S(=O)(=O)Nc2ccc3[nH]c(=O)[nH]c3c2)c(C)c1C	1.1	.	.	-3.5	0.0	.
CC(=O)Nc1cccc(N/C(N)=N/c2nc(C)cc(C)n2)c1	0.7	0.8	1.3	0.4	-0.8	.
CC(Sc1ccc(Cl)cc1)C(=O)NCc1ccc2c(c1)OCO2 (configuration not stated)	-2.4	-0.3	-1.1	9.4*	-0.5	0.0
COc1ccc(OC(=O)c2cccc(S(=O)(=O)N3CC(C)OC(C)C3)c2)cc1 (configuration not stated)	1.7	.	.	-4.8	3.5	.
Cc1ccc(/C=N/NC(=O)c2nnn(-c3nonc3N)c2-c2ccc3c(c2)OCO3)s1	11.6	.	.	-3.5	29.6*	.	V1aR agonist cf=14.3;OXTR ag counter=3.2
COc1cccc(-c2c(C(=O)N/N=C(\C)c3ccc(Cl)s3)nnn2-c2nonc2N)c1	18.5	.	.	-5.8	24.9*	.	V1aR agonist cf=7.9;OXTR ag counter=1.0
CNC(=O)c1c(NC(=O)c2cc(-c3cc(C)c(C)cc3O)n[nH]2)sc2c1CCCC2	1.2	0.1	2.4	6.6*	-0.1	-9.6
COC(=O)c1ccc(/C=C/C(=O)OCC(=O)NCc2cccs2)cc1	10.4	.	.	-1.2	4.4	.
SMILES	OXTR ag	TRPML3 ag	zfTRPN1 agonist	OXTR potentiate	V1R ag counter	OXTR pot cf	others
CCOC(=O)c1ccc(S(=O)(=O)N2CCNCC2)cc1	1.1	1.0	-0.9	12.9*	6.0	-3.6
Cc1ccc(C(=O)CSc2cc(C)[nH]c(=O)n2)cc1	-1.6	.	.	-0.7	-0.8	.
N#CCCN(C(=O)COC(=O)c1cc(=O)[nH]c2ccccc12)c1ccccc1	0.8	.	.	-8.5	0.7	.
CCOC(=O)C1=C(CNCCOc2ccc(OC)cc2)NC(=O)NC1c1ccc2c(c1)OCO2 (configuration not stated)	-1.0	-1.2	-2.2	10.0*	-0.5	-10.1
COc1cc(C(=O)NNC(=S)NC(=O)c2ccccc2C)cc(OC)c1OC	9.3	5.1	3.0	-5.1	29.4*	.	V1aR agonist cf=11.2;OXTR ag counter=8.1
Fc1ccc2c(-c3cccc(C(F)(F)F)c3)c(-c3ccccc3)ncc2c1	0.4	.	.	9.4*	1.2	-8.3
CC(C)(C)NC(=O)c1nn(Cc2ccccc2)c(=O)c2ccccc12	-1.4	-0.1	-1.5	15.2*	-0.8	-7.1
CCc1ccc(CN2CCCC(CNC(=O)c3cccc(OC)c3OC)C2)cc1 (configuration not stated)	0.2	.	.	-2.5	3.4	.
O=C(O)c1ccccc1NC(=O)C1CCCO1 (configuration not stated)	0.9	-0.2	-0.4	12.3*	0.4	1.4
CCOc1ccc(NC(=O)c2cccc(NC(=O)c3ccccc3)c2)cc1	1.1	.	.	-17.7	49.6*	.	V1aR agonist cf=1.9;OXTR ag counter=-1.0
CCC(C)(C(=O)NC1CCCC1)N(Cc1cccs1)C(=O)Cc1cccs1 (configuration not stated)	-1.6	0.7	-0.9	-12.1	-0.3	.
CC1=NN(c2ccccc2)C(=O)/C1=C/N(C)C	0.0	1.1	0.5	-2.1	-0.7	.
COc1ccccc1CCNC(=O)c1cccc(S(=O)(=O)N2CCc3ccccc3C2)c1	0.0	.	.	-8.1	0.7	.
O=C(O)c1cccc(CSc2nc(-c3ccc(Cl)cc3)cc(C(F)(F)F)n2)c1	18.4	-0.2	-2.3	-13.3	21.4*	.	V1aR agonist cf=5.7;OXTR ag counter=5.1
O=C(/C=C/c1cccc(O)c1)c1cccnc1	1.1	3.6	1.0	-1.6	0.9	.
CCOC(=O)Cc1cnc(NC(=O)Cn2nnc(-c3ccc(OCC)cc3)n2)s1	19.1	6.4	3.7	-21.7	18.0	.
Cc1nc(S(=O)(=O)Cc2ccccc2Cl)nc2c1CCC2	0.1	0.8	1.9	-6.3	0.5	.
O=C(Nc1ccc(C(=O)NCCCN2CCCCC2)cc1)C1=CSCCO1	0.5	.	.	-5.3	0.8	.
CCOc1cccc(-c2c(C(=O)N/N=C/c3cccs3)nnn2-c2nonc2N)c1	18.9	.	.	-5.2	23.6*	.	V1aR agonist cf=14.2;OXTR ag counter=7.4
CC(C)C(C(=O)Nc1ccncc1)c1ccc(Cl)cc1 (configuration not stated)	14.5	.	.	-12.3	26.6*	.	V1aR agonist cf=12.2;OXTR ag counter=15.8

Screening results as filed in PubChem BioAssay.
